Screening data deposited in PubChem by The Scripps Research Institute Molecular Screening Center.
A selection: hits, their analogues and other compounds. The true share with any hit is near 3%.
S1P3 ag – activates the human S1P3 receptor; activation, % at 4.5 µM; S1P3 NFAT-BLA reporter cells, agonism, FRET ratio; relative to 1 µM S1P, basal subtracted; 0.1% of 60,000 active; Q99500;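 active = activation above the screen-wide mean plus 3 SD, cut at about 4.5% in these data, passing the limit was not always enough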
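Benchmarks: high control 1 µM S1P / System: stable CHO line with human S1P3, Gα16, NFAT-BLA reporter / Dosing: single compound concentration, 4.5 µM final / Timing: 4 h compound at 37 °C, 2 h substrate at RT / Measured by: FRET β-lactamase substrate fluorescence, excitation 405 nm, 460/535 nm emission ratio, background-subtracted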
5HT1E ag – 5-HT1E (human) receptor agonism; activation, % at 6 µM; P28566; CHO 5-HT1E Ga15 NFAT-bla reporter, FRET; 0% DMSO wells, 100% control agonist wells; 0.69% of 65,000 active;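 active = activation above a set limit, the screen-wide mean activation plus 3 SD, cut at about 8.5% in these data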
Target sequence (P28566 whole entry, looked up): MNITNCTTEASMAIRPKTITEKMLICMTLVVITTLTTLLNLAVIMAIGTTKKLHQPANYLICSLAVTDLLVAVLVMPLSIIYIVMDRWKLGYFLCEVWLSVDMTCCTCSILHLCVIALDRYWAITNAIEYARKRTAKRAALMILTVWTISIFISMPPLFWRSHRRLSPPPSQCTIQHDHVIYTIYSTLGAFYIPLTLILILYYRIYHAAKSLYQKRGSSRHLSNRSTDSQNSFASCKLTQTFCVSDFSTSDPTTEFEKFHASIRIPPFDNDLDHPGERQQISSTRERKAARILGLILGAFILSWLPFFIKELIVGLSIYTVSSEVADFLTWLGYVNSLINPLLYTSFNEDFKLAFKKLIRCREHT
HTR1E antagonist – antagonists of human 5-HT1E serotonin receptor; P28566; CHO 5-HT1E Ga15 NFAT-bla reporter, FRET, antagonist; inhibition, % at 6 µM; 0.99% of 65,000 active; AID 571;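 active = inhibition above a set limit, the mean inhibition across every tested compound plus 3 SD, cut at about 29% in these data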;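 also: signal is the 460 over 535 nm emission ratio of beta-lactamase substrate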
5HT1a ag – activates the human 5-HT1a serotonin receptor. P08908. CHO 5-HT1a Ga15 NFAT-bla reporter, FRET ratio; 0% basal, 100% maximal reference agonist. activation, % at 10 µM. 0.56% of 65,000 active;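 active = activation above the screen-wide mean activation plus 3 SD, cut at about 19% in these data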
5-HT1A blocker – 5-HT1a (human) receptor antagonism. P08908. CHO 5-HT1a Ga15 NFAT-bla reporter, antagonist mode. inhibition, % at 10 µM. 0.68% of 62,000 active. AID 612;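 active = inhibition above the mean of all tested compounds plus 3 SD, cut at about 43% in these data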;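 also: receptor stimulated by 5-CT agonist at 100 nM near EC80; beta-lactamase reporter measured by ratiometric fluorescence of a cleavable substrate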
S1P1 ag pot – agonists and agonism potentiators of human S1P1 receptor | P21453 | S1P1 CRE-bla cells, forskolin, beta-lactamase FRET, potentiator mode; S1P1 agonist co-added at EC20, 2 nM; 100% = saturating reference agonist, 0% = basal | activation, % at 9.5 µM | 0.57% of 56,000 active | AID 449;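 active = activation above a cutoff set at the mean activation of all tested compounds plus 3 SD, cut at about 54% in these data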;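 also: forskolin at 4 µM as EC80 and the EC20 agonist is SEW2871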
Large screens that a line does not name were inactive.

Cc1cccc(N2CCN(CC(=O)NCC3CCCCC3)CC2)c1C	5HT1a ag 41
COc1cccc(C2=CC(c3ccccc3)n3nnnc3N2)c1 (centres undefined)	none (no result: 5-HT1A blocker)
COC(=O)/C(=C1/Oc2cc(C)oc(=O)c2S1)C(F)(F)F	HTR1E antagonist 78 (no result: 5-HT1A blocker)
O=C(CS(=O)(=O)Cc1ccccc1)N1CCN(c2cccc(C(F)(F)F)c2)CC1	none
CCC(C)C(NC(=O)c1ccccc1NC(=O)c1ccco1)C(=O)NC1CCCCC1 (centres undefined)	none
CCOc1ccc(C(C)=O)cc1N1C(=O)C2C3C=CC(C3)C2C1=O (centres undefined)	none
COc1nc(NCCC2=CCCCC2)nc(OC)n1	5HT1a ag 50.6 (no result: S1P1 ag pot)
COc1ccc(-c2cc(N)n(S(=O)(=O)c3c(F)c(F)c(F)c(F)c3F)n2)cc1OC	HTR1E antagonist 33, 5-HT1A blocker 46
CC(=O)N1CCc2cc(S(=O)(=O)CCC(=O)N3CCN(C(=O)c4ccco4)CC3)ccc21	HTR1E antagonist 31
COc1ccc(C(O)C(CC(=O)NCCCOC(C)C)C(=O)NCCCOC(C)C)cc1OC (centres undefined)	none
COc1ccc(NC(C)=O)c2nc(C)c(C)nc12	HTR1E antagonist 30
C#CCOC(=O)CCC(=O)Nc1cc(OC)nc(OC)n1	none
COc1ccc(CN2CCN(c3ncccn3)CC2)c(OC)c1	none
CCOC(=O)C1=C(C)NC(=O)NC1c1ccc2c(c1)OCCO2 (centres undefined)	none
COc1ccc(C2=NOC(C(=O)NCc3ccc(F)cc3)C2)cc1OC (centres undefined)	HTR1E antagonist 70
Cc1ccc(C)c(-n2nnnc2Sc2nnnn2-c2ccccc2)c1	5-HT1A blocker 45.8
COc1cc(C(=O)Nc2nc3ccccc3[nH]2)cc(OC)c1OC	none
Cc1cccc(-c2nc(CS(=O)CC(=O)NC3CCCC3)c(C)o2)c1 (centres undefined)	5HT1a ag 36.8
CCOC(=O)c1c(C)[nH]c(C(=O)COC(=O)c2cnc(C)cn2)c1C	none
Cc1c(/C=N/n2cnnc2)c2ccccc2n1CCOc1ccc(Cl)cc1	HTR1E antagonist 33 (no result: S1P3 ag, S1P1 ag pot)
Cc1nn2c(C(F)(F)F)cc(-c3ccc(Cl)cc3)nc2c1C(=O)N1CCOCC1	5HT1E ag 38
CCc1ccc(S(=O)(=O)NCc2cn3ccsc3n2)s1	5HT1E ag 22
COc1ccc(CCNc2c(C)c(C)nc3ncnn23)cc1	S1P1 ag pot 134
CCC(=O)N1CCc2cc(OC)c(OC)cc2C1COc1ccc(C(=O)OC)cc1 (centres undefined)	HTR1E antagonist 37.4 (no result: S1P3 ag, S1P1 ag pot)
COc1ccc(-n2c3c(cc(C(=O)N4CCCCC4)c2=O)C(=O)CC(C)(C)C3)cc1	none (no result: S1P1 ag pot)
Cc1ccc(C2CC(=O)NC(SCc3ccccc3)=C2C#N)o1 (centres undefined)	5HT1a ag 34.6
CN1/C(=C\C(=O)COc2ccc3c(c2)OCO3)C(C)(C)c2ccccc21	5HT1E ag 13.8
Cn1c(=O)oc2cc(S(=O)(=O)NCCN3CCCCCC3)ccc21	none
CCN1C(=O)c2ccccc2S(=O)c2ccc(C(=O)NCCCN3CCCC3=O)cc21 (centres undefined)	HTR1E antagonist 30.0
COc1ccc(-c2nnc(-c3cccs3)o2)cc1OC	none
CCn1c(SC(=O)NC2CCCCC2)nnc1-c1cccs1	none
O=C(c1cc(-c2ccco2)on1)N1CCN(C(c2ccccc2)c2ccccc2)CC1	5-HT1A blocker 43, S1P1 ag pot 60
COc1ccc(S(=O)(=O)n2nc(-c3cc(OC)c(OC)c(OC)c3)cc2N)cc1OC	none
CC(Oc1ccc(Cl)cc1Cl)C(=O)NCCCN1CCOCC1 (centres undefined)	none
COc1cccc(C2=NOC(C(=O)NCc3ccc(F)cc3)C2)c1 (centres undefined)	none
COCCCn1c(=N)c(C(=O)NCC2CCCO2)cc2c(=O)n3cccc(C)c3nc21 (centres undefined)	none
COC(=O)C1C2C=CC3(CN(CC4CCCO4)C(=O)C13)O2 (centres undefined)	none
Cc1cc(NC(=O)c2ccc(N(C)S(=O)(=O)c3ccccc3)cc2)no1	none
COCCn1c(C)cc(C(=O)CSc2nc3ccccc3o2)c1C	S1P1 ag pot 66
CCOC(=O)c1ccc2nc(NC(=O)c3cccs3)sc2c1	none (no result: S1P3 ag, S1P1 ag pot)
Cc1ccc(-n2c(SCC(N)=O)nnc2-c2cccnc2)c(C)c1	none
